Rows were chosen to be rich in hits. Some 2.1% of all compounds tested hit in one or more screens of this group.
IEC-6 tox: kills IEC-6 intestinal cells in KLF5 counter-screen | IEC-6 cytotoxicity, luminescence viability | inhibition, % at 5 µM | 290,000 compounds, 0.78% hits | AID 1825; in the data active = inhibition above about 22%;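 note: 0% = plate median of test compound wells and 100% = cytotoxic reference compound wells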
b-catenin transl: alters nuclear translocation of beta-catenin in HeLa cells; 190,000 compounds, 0.3% hits; nuclear translocation activity, % at 5 µM; immunofluorescence imaging;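 active = nuclear translocation activity above 50% at 5 µM, with a well cell count of 50 or more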;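 note: per-cell ratio of nuclear to cytoplasmic median beta-catenin stain intensity; plate controls were DMSO negative control for no effect and GSK-3 inhibitor IX positive control for full effect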
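test system = HeLa cells, endogenous beta-catenin | dosing = single 5 µM dose plus 0.02–20 µM confirmation series | times = compound treatment 24 h, 37°C, 5% CO2 | technique = beta-catenin immunofluorescence imaging with DAPI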
BaF3 tox: counter-screen for JAK2V617F inhibitors: parental Ba/F3 viability inhibitors; CellTiter-Glo ATP luminescence; inhibition, % at 5.6 µM; 220,000 compounds, 1.1% hits; AID 1486;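 active = inhibition above a per-campaign cutoff, the mean inhibition of all tested compounds plus 3 SD, cut at about 27% in these data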;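 note: 0% = DMSO wells and 100% = JAK Inhibitor I control wells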
KLF5 inhibitor: kruppel-like factor 5 inhibition; DLD-1 KLF5 promoter-luciferase reporter, luminescence; inhibition, % at 5 µM; 290,000 compounds, 0.23% hits; AID 1700;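 active = inhibition above a per-plate limit of that plate's mean compound inhibition plus 3 SD, cut at about 60% in these data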;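 note: 0% = DMSO wells and 100% = LY294002 at 200 µM; higher means less KLF5 promoter-driven luciferase light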
MT stabilizer: stabilizes microtubules in HeLa cells. HeLa tubulin immunostaining HCS, 24 h; share of cells brighter than vehicle mean+2SD. % tubulin-high responders, % at 10 µM. 200,000 compounds, 0.83% hits;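 active = plate Z-score above 3 for both tubulin-high and condensed-nucleus cell shares, with cell loss under 80%, at 10 µM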;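 note: anti alpha tubulin signal scored within the nucleus-defined area of each cell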
Ba/F3 V617F tox: loss of viability in JAK2V617F-driven Ba/F3 cells. Ba/F3 EpoR-JAK2V617F viability, ATP luminescence. inhibition, % at 5.6 µM. 220,000 compounds, 1.1% hits;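 active = inhibition above the campaign mean plus 3 SD over all tested compounds, cut at about 24% in these data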;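 note: cytokine-independent growth of Ba/F3 cells driven by EpoR plus mutant JAK2; 0% = DMSO-treated cells and 100% = JAK inhibitor I control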
Active calls of the source: *; · = no result shown.

SMILES	IEC-6 tox	b-catenin transl	BaF3 tox	KLF5 inhibitor	MT stabilizer	Ba/F3 V617F tox
CCCCc1cc(=O)oc2cc(C)cc(OC(C)C(=O)NCc3ccncc3)c12 (configuration not stated)	5	·	·	-21	·	·
COc1ccccc1-c1c(-c2ccc(O)cc2O)n[nH]c1C(F)(F)F	8	2	45*	-20	·	48*
CCCCOc1ccc(CN=C(N)N)cc1Cl	8	4	35*	-15	·	15
O=C(N/N=C/c1ccc2c(c1)OCO2)c1ccc2c(c1)OCCO2	-3	·	1	-56	12*	5
CC(C)(C)NC(=O)NCc1cccnc1	-14	-2	2	-1	·	-3
CCOc1ccccc1NC(=O)CN(c1ccc(OC)cc1)S(=O)(=O)c1c(C)noc1C	2	2	75*	-6	17*	79*
COc1cc(NCCCC(C)N)c2ncccc2c1 (configuration not stated)	16	·	36*	-2	3	41*
Cc1ccccc1OCCn1c(=S)[nH]c2c(N)ncnc21	2	·	·	-1	·	·
COc1cccc(/C=N/NC(=O)N/N=C/c2cccc(OC)c2O)c1O	-6	·	·	-54	·	·
CCCNC(=O)NS(=O)(=O)c1ccc(Cl)cc1	0	-5	5	-13	3	-3
Cc1cc(C(=O)N2CCN(c3cccc(Cl)c3)CC2)c(C)o1	5	·	6	11	60*	-1
N#CCc1ccc(NC(=O)c2cc(S(=O)(=O)N3CCOCC3)ccc2Cl)cc1	-1	·	·	-20	·	·
O=C(CSc1nnnn1-c1ccc(C(=O)O)cc1)NC1CCCCC1	-6	·	·	-1	·	·
CCCCn1c(/C=N/Nc2nc3ccccc3[nH]2)nc2ccccc21	4	-1	3	-4	3	1
CC(=O)N1CCc2c(sc(NC(=O)c3ccc4c(c3)OCCO4)c2C#N)C1	2	57*	6	-21	34*	-2
C/C(=N\NC(=O)CC1N=C(Cc2ccccc2)NNC1=O)c1ccc(Cl)cc1Cl (configuration not stated)	0	1	3	-5	22*	3
CC(=O)c1ccc(N2CCN(c3ccc(C(F)(F)F)cn3)CC2)cc1	1	-2	10	-28	2	1
O=S(=O)(Nc1cccc(-n2cnnn2)c1)c1cc(Br)ccc1Br	1	·	·	-4	·	·
CCOC(=O)c1nn(-c2ccc(Cl)cc2)c2nc(Nc3ccccc3)cc(=O)n12	5	0	4	18	2	-1
CCC(=O)N1CCc2cc(Br)cc(S(=O)(=O)NCc3ccccc3OC)c21	-2	·	·	-5	·	·
COC(=O)c1cccc(NC(=S)NC(C)C)c1	-4	-1	0	-14	1	1
Cc1cc(C)n(CCC(=O)N/N=C/c2ccc(O)cc2)n1	-2	-2	5	-25	3	-2
COc1cc(C(=O)N2CCCc3ccccc32)cc(OC)c1OC	-2	53*	0	-6	39*	2
C(=N\Nc1nc2ccccc2[nH]1)/c1cccc2cccnc12	0	-1	50*	26	·	91*
CO/N=C\CC(=O)Nc1ccc(Oc2ccccc2)cc1	10	165*	2	7	27*	2
SMILES	IEC-6 tox	b-catenin transl	BaF3 tox	KLF5 inhibitor	MT stabilizer	Ba/F3 V617F tox
Cc1nn(C)c(C)c1CN(Cc1nc(CCC(C)C)no1)C(C)C	9	1	81*	6	·	53*
CCCOc1c(OC)cccc1C1CC(=O)Nc2cc3c(cc21)OCCO3 (configuration not stated)	0	·	6	-14	51*	3
O=C(Nc1ccc(Cl)cc1)Nn1cnnc1	6	·	·	-35	·	·
Cc1ccccc1C(=O)Nc1cccc(NC(=O)Cn2cnc3c(=O)n(C)c(=O)n(C)c32)c1	-4	·	42*	8	2	68*
CCOc1ccc(N2CC(C(=O)NCCc3c[nH]c4ccc(C)cc34)CC2=O)cc1 (configuration not stated)	-3	·	·	0	·	·
Cc1nc([N+](=O)[O-])c(Br)n1CC(=O)c1cccc([N+](=O)[O-])c1	-1	1	-5	-38	3	1
COc1ccccc1N(C)S(=O)(=O)c1ccc(C(=O)OCC(=O)N2CCCCCC2)cc1	0	-3	2	-13	4	-2
O=C(OCCN1C(=O)c2ccccc2C1=O)c1cccc(OC(F)F)c1	6	0	1	-6	2	1
C=CCn1c(SCC(=O)NC(=O)c2cccn2C)nc2ccccc2c1=O	0	1	3	1	3	-2
CC(=O)NN1C(=O)c2ccccc2NC1c1ccoc1 (configuration not stated)	-5	2	1	-12	1	-1
Nc1ccc(Br)c2cccnc12	11	5	9	15	3	-3
C#CCSc1nccc(-c2nn(-c3ccc(C)cc3)ccc2=O)n1	5	-1	4	-40	3	-1
O=C(N/N=C/c1cccc(Oc2ccccc2)c1)c1ccccc1Br	-8	4	4	-30	27*	-1
CSc1ccc(C(=O)C2CCCN(Cc3cccc4nccnc34)C2)cc1 (configuration not stated)	-2	0	-3	6	·	-3
CN(C)c1ccc(-c2nn3c(-c4ccc(Cl)cc4Cl)nnc3s2)cc1	2	53*	-3	-28	30*	-4
COC(=O)c1sc(-c2cccs2)cc1NC(=O)/C=C/C(=O)O	-5	-1	1	-53	·	-3
CC(C)OCCCNc1ncnc2c1[nH]c1ccccc12	9	0	52*	-10	4	40*
O=C(NNC(=O)c1ccc([N+](=O)[O-])o1)c1ccccc1	2	3	-4	-7	2	-2
COc1ccc(C(=O)c2cc([N+](=O)[O-])ccc2N2CCN(C)CC2)cc1	74*	74*	85*	55	14*	74*
Cn1c(=O)c(Cc2ccccc2)c(O)c2ccccc21	-2	2	4	-57	3	-2
COc1ccc(C(=O)Nc2ccc3[nH]c(-c4cccc(OC)c4)cc(=O)c3c2)cc1	4	56*	5	5	32*	0
Cc1cc(NC(=O)CSc2nc(-c3ccco3)cc(C(F)(F)F)n2)n(-c2ccccc2)n1	7	12	4	-6	44*	0
Cc1ccc(C(=O)N2CCN(c3cccc(Cl)c3)CC2)cc1C	-8	19	1	21	24*	-2

Screening results as filed in PubChem BioAssay.
